Bioassay records: PubChem, several laboratories
STAT1 act = increases IFN-gamma driven STAT1 reporter signal; activation (% of control), % at 5.5 µM; AID 932; hit rate 2.6% among 200,000; NIH 3T3 STAT1-luciferase reporter, luminescence; 100% = IFN-gamma alone, no compound;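 active means activation above the screen-wide mean activation plus 3 SD, cut at about 130% in these data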;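 further: raw ratio to IFN-gamma control signal so 100% means no change and 0% no light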
APP 5'UTR act = activates APP 5'UTR luciferase reporter | activation, % at 2 µM | SH-SY5Y APP 5'UTR luciferase reporter, luminescence; zero percent = DMSO vehicle wells | hit rate 1% among 190,000;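 active means activation above a set limit, based on mean plus 3 SD of controls, cut at about 140% in these data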
STAT3 blocker = STAT3 signaling inhibition | AID 862 | hit rate 0.89% among 190,000 | inhibition, % at 5.5 µM | U3A cells, IL-6 STAT3-luciferase reporter, luminescence; host cell line lacks STAT1;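 active means inhibition above the mean inhibition across all screened compounds plus 3 SD, cut at about 44% in these data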;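 further: 0% = DMSO only wells and 100% = 100 µM nifuroxazide control wells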
NF-kB expr up = compounds increasing NF-kB expression in human neuronal cells; NF-kB reporter expression; stronger effect = higher value; fold change at 12.5 µM; hit rate 1.6% among 190,000; AID 1239; in the data active means fold change above about 3.3
STAT1 blocker = inhibitors of IFN-gamma induced STAT1 signaling; NIH 3T3 STAT1-luciferase reporter, luminescence; inhibition, % at 5.5 µM; hit rate 0.35% among 200,000;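 active means inhibition above a set limit, the mean inhibition across all tested compounds plus 3 SD, cut at about 34% in these data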;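 further: 0% = IFN-gamma with DMSO and 100% = IFN-gamma with 300 µM nifuroxazide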
STAT3 act = STAT3 signaling activation. activation (% of control), % at 5.6 µM. hit rate 0.91% among 190,000. U3A cells, IL-6 STAT3-luciferase reporter, luminescence; 100% = signal with IL-6 EC80 alone;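 active means activation above the screen-wide mean of compound activation plus 3 SD, cut at about 130% in these data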;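 further: 0% = background luminescence of wells with medium and substrate only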
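Test system: STAT3-luciferase reporter U3A cells; Detection: reporter luminescence signal; Times: 1 h compound pre-exposure, 6 h IL-6 stimulation, 37 °C; Benchmarks: IL-6-only high control; Also added: IL-6 stimulus at 33 ng/mL final.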
* marks the source's active call; other numbers are inactive results; . = no result shown. Sampled rows, rich in hits. Any-hit rate of the full collection: about 4.9%.

SMILES	STAT1 act	APP 5'UTR act	STAT3 blocker	NF-kB expr up	STAT1 blocker	STAT3 act
CCC(=O)c1ccc(OCc2ccccc2)c(OC)c1	129*	71	-10	2	-33	108
COc1cc(/C=N/N=C(N)N)ccc1OCc1ccccc1Cl	90	13	12	4.3*	11	92
CCCn1c2ccccc2c2nnc(SCC(=O)OC)nc21	100	-2	0	1.2	0	102
S=C1NC2(CCCCCC2)N=C1c1ccccc1	107	19	2	1.5	-10	106
O=C(/C=C/c1ccco1)Nc1ccc2c(c1)OCO2	127	120	12	4.6*	-30	92
O=c1cc(-c2cccc(F)c2)[nH]c2ccccc12	108	-94	-43	2.7	-9	133*
CCN1CCN(C(=O)C(=O)c2c(C)[nH]c3ccccc23)CC1	98	11	1	1.2	2	101
CSc1nnc(-c2cc3c(s2)-c2ccccc2CC3)o1	136*	122	-71	3.2	-41	164*
CCOc1ccc(OCCSc2nc3ccccc3[nH]2)cc1	90	3	17	1.1	10	88
Fc1ccccc1-c1nc(NCCCN2CCOCC2)c2ccccc2n1	96	-5	0	0.79	4	108
O=c1cc2c(nn1Cc1ccccc1Cl)-c1ccccc1CC2	97	.	-2	0.96	3	108
CCSc1nnc(NC(=O)c2ccccc2C)s1	138*	56	6	2.4	-44	101
O=C(COc1ccccc1)N1CCc2ccccc21	134*	78	0	2.4	-38	98
CCc1ccc(S(=O)(=O)/N=C2/C=C(Sc3ncn[nH]3)C(=O)c3ccccc32)cc1	96	-75	-50	0.58	5	139*
O=C(N/N=C/c1ccccn1)c1cccc([N+](=O)[O-])c1	114	-2	-4	0.78	-15	106
c1ccc(CCSc2nccn2-c2ccccc2)cc1	142*	126	-5	4.6*	-47	109
CCC(=O)N(CC)c1nc(-c2ccc(OC)cc2)cs1	143*	77	14	2.4	-47	92
Cc1ccc(S(=O)(=O)Nc2ccccc2CNc2cccc(C)n2)cc1	104	-8	-9	0.89	-4	103
COc1cc(OC)nc(NC(=S)NC(=O)c2ccccc2)n1	89	14	-7	0.75	12	110
COc1ccc(C(=O)NC(=S)N2CCCc3ccccc32)cc1OC	103	8	17	0.75	-5	91
COc1ccc(C2=C(N)c3ccccc3C2=O)cc1	133*	61	14	2	-35	90
O=C(CS(=O)(=O)c1ccccc1)Nc1nc2ccccc2s1	108	-17	-31	.	-8	133*
Clc1ccc(OCc2cn3cccnc3n2)c2ncccc12	124	18	-5	1.3	-26	107
CC(C)c1nnc(NC(=O)C2CCCO2)s1 (configuration not stated)	111	0	-9	1.3	-14	109
O=C(CSc1ncccc1-c1nc2ccccc2[nH]1)NCc1ccco1	100	16	22	0.85	0	83
SMILES	STAT1 act	APP 5'UTR act	STAT3 blocker	NF-kB expr up	STAT1 blocker	STAT3 act
CCOc1ccc(-c2ccc(SC)nn2)cc1	25	77	110*	2	81*	14
Cc1nc2cc(-c3ccccc3)sc2c(=O)n1N	21	-26	99*	0.83	86*	13
COc1ccc(/C=N/NC(=S)Nc2ccccc2)cc1	133*	36	8	2.2	-38	95
Nc1cc2sc(-c3ccc(C(=O)O)cc3)nc2cc1Cl	107	103	36	3.1	-8	71
CCN(CC)c1ccc(NC(=S)NC(=O)c2ccco2)cc1	142*	97	2	1.6	-48	100
Cc1nc(N2CCCCC2)c2c(-c3cccs3)csc2n1	92	-6	-7	7.8*	7	108
CCCCOc1ccc2c(c1)C(=O)c1cc(O)ccc1-2	149*	99	16	.	-52	91
COCC(=O)Nc1cc(C(=O)NCCc2ccccc2)ccc1Cl	145*	74	8	1.8	-49	96
Cc1ccccc1NS(=O)(=O)c1cc(C(=O)Nc2cccc(N(C)S(C)(=O)=O)c2)ccc1C	93	6	10	0.78	8	96
Cc1ccc(-c2csc(NC(=O)c3cc([N+](=O)[O-])ccc3N3CCOCC3)n2)cc1	106	8	0	1.2	-7	106
Cc1cnc(NC(=O)c2cc3ccccc3o2)s1	59	95	60*	3.3	43*	53
Cc1ccc(C(=O)O/N=C(\N)c2nonc2N)cc1	134*	13	0	1	-38	96
O=C(N/N=C/c1cccnc1)c1[nH]ncc1Br	107	27	1	1.2	-9	102
c1ccc(-c2noc(C34CC5CC(CC(C5)C3)C4)n2)nc1	132*	62	-20	2.3	-35	119
CC(=O)n1c2c(c3ccccc31)OC(N)=C(C#N)C2c1ccc(C(C)C)cc1 (configuration not stated)	129*	48	-73	0.61	-32	165*
Cn1c(NCc2ccc(Cl)cc2)nc2ccccc21	136*	70	8	0.79	-39	101
Cc1ccc(-n2nnc(-c3cccnc3Cl)n2)cc1	126	204*	.	8.6*	-26	.
CCOC(=O)c1ccc(N=c2scc(C)n2CC)cc1	124	90	16	4.3*	-27	90
CCOc1ccc(/C=C/C(=O)CCC(=O)O)cc1	127	62	-3	.	-32	107
NC(=O)c1c(NC(=O)c2cccnc2)sc2c1CCCC2	134*	28	31	1.8	-38	80
O=[N+]([O-])c1ccc(N2CCN(C(=S)Nc3ccc(F)cc3F)CC2)cc1	79	4	25	0.77	22	85
Cc1ccc2[nH]c3c(c2c1)CC/C(=C/c1ccccc1)C3=O	120	-3	11	1.5	-22	91
COc1ccc(/C=N/NC(=O)c2nc(-c3ccccc3)cc(-c3ccccc3)n2)cc1O	131*	11	15	0.6	-35	86
O=[N+]([O-])c1cc(CN2CCC(O)CC2)ccc1Cl	100	5	6	1	-2	98
Cc1ccc(S(=O)(=O)N2CCN(C(=O)N(C)C)CC2)cc1	101	9	-1	1.1	-3	102
Fc1ccc(Cn2ccc(-c3cnc(-c4ccccc4)s3)n2)cc1	131*	18	24	2.6	-34	85
